Data on 10 compounds can be found in ChEMBL document CHEMBL4811322, “Impact of α-modifications on the activity of triazole bisphosphonates as geranylgeranyl diphosphate synthase inhibitors” (Bioorg Med Chem, 2021).

Active and inactive are the calls of the source. No cut-off for these calls is given here.

The target in assay [1] is T1, Geranylgeranyl pyrophosphate synthase (Homo sapiens, UniProt O95749).
T1 sequence (O95749 whole entry): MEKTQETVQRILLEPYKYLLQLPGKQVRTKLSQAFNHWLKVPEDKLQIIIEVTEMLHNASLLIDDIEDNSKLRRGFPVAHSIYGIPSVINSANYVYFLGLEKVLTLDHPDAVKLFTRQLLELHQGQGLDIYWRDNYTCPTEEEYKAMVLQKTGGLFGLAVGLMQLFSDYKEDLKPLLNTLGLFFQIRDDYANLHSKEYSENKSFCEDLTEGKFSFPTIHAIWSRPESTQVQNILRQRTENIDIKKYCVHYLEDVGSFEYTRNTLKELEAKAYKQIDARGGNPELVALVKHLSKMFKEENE
Put plainly: Inhibition of recombinant GGDPS (unknown origin) using FPP and [14C] IPP as substrate preincubated for 10 mins followed by substrate addition measured after 30 mins by liquid scintillation counting method. The procedure, abridged: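 In the enzyme assay, each compound was tested in duplicate at multiple concentrations, with three independent experiments. IC50 values were derived from concentration-response curve analysis.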

In assay [2] the target is T2, Geranylgeranyl pyrophosphate synthase (Homo sapiens) (UniProt O95749).
T2 sequence (whole entry): T1 sequence (O95749 whole entry)
Put plainly: Inhibition of GGDPS in human RPMI-8226 cells assessed as lowest effective concentration required to show unmodified Rap1a band after 48 hrs by immunoblot analysis. It is filed as cell-based. Put shortly:
(§1)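 LEC is the lowest concentration giving both a visible unmodified Rap1a band and a statistically significant rise in lambda light chain (ELISA, two-tailed t-test, p<0.05). RPMI-8226 cells were treated for 48 h. The Rap1a antibody detects only unmodified Rap1a, with β-tubulin as loading control. Lysates were made in RIPA buffer and normalised by BCA.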

The target of assay [3] is T2, Geranylgeranyl pyrophosphate synthase (Homo sapiens). Put plainly: Inhibition of GGDPS in human RPMI-8226 cells assessed as lowest effective concentration required to show unmodified Rap1a band up to 100 uM after 48 hrs by immunoblot analysis. It is filed as cell-based. Particulars: dose microM <=100, time 48.0 hrs. The procedure, abridged:
as §1

The test system of the next assay is RPMI-8226. Put plainly: Cytotoxicity against human RPMI-8226 cells assessed as decrease in cell viability at 10 to 100 uM measured after 48 hrs by MTT assay. The assay is classed as functional, cell-based. Particulars: dose 10-100 µM. Put shortly:
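RPMI-8226 myeloma cells seeded at 2.5 × 10^4 cells per 100 μL well and exposed to compound for 48 h, then MTT read-out. Absorbance of solvent-only control cells set as 100% MTT activity. Data expressed as percentage of control, mean ± SD, n=4.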
(In general: Tetrazolium assays rely on reduction of a dye to a coloured formazan, in cell work by metabolically active cells.)

Assay [4] addresses T2, Geranylgeranyl pyrophosphate synthase (Homo sapiens). Put plainly: Inhibition of GGDPS in human RPMI-8226 cells assessed as disruption of farnesylation at 0.05 to 0.5 uM measured after 48 hrs by immunoblot analysis. The assay is classed as cell-based. The settings on record: dose 0.05-0.5 µM. The procedure, abridged:
(§2)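 H-Ras farnesylation was checked by immunoblot after RPMI-8226 cells (ATCC) were exposed to compound for 48 h, with lovastatin 10 μM as positive control. Whole-cell RIPA lysates with protease/phosphatase inhibitors were protein-normalised by BCA, run on SDS-PAGE and transferred to PVDF. Blots were probed for H-Ras with β-tubulin as loading control and detected with HRP secondary/ECL. Gels are representative of three independent studies.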

The target is the same in assay [5]. Put plainly: Inhibition of GGDPS in human RPMI-8226 cells assessed as increase in intracellular lambda chain level after 48 hrs by ELISA. The assay is classed as cell-based. Put shortly: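 Intracellular lambda light chain was quantified by ELISA in the same 48 h RPMI-8226 lysates prepared for immunoblotting, with lovastatin 10 μM as positive control. Values are percentage of untreated control, mean ± SD, n=3. Two-tailed t-test against untreated cells, significance at p<0.05.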
A general note: ELISA stands for enzyme-linked immunosorbent assay.

Assay [6] shares this target. Put plainly: Inhibition of GGDPS in human RPMI-8226 cells assessed as disruption of farnesylation at 0.1 to 1 uM measured after 48 hrs by immunoblot analysis. The assay is classed as cell-based. Particulars: dose 0.1-1 µM. Put shortly:
as §2
(In general: A western blot detects proteins with antibodies after separation by electrophoresis.)

Usually IC50 stands for the concentration at which inhibition is half-maximal. On to `CCC(Cc1cn(C/C=C(\C)CCC=C(C)C)nn1)(P(=O)(O)O)P(=O)(O)O`, for which the half-maximal inhibitory concentration (IC50) in assay [1] was found to be 5900 nM. In addition, the LED in assay [2] was found to be 2.5 µM.
For `CC(C)=CCC/C(C)=C/Cn1cc(CC(C)(P(=O)(O)O)P(=O)(O)O)nn1`, in that order: 1300 nM and 0.1 µM.
`C=C(Cc1cn(C/C=C(\C)CCC=C(C)C)nn1)P(=O)(O)O`: in assay [1], the IC50 was more than 100000 nM. Besides, the inhibition result in assay [3] is “inactive”. In addition, the outcome with RPMI-8226 was inactive.
Turning to `CC(C)=CCC/C(C)=C/Cn1cc(CCP(=O)(O)O)nn1`, in assay [1], the IC50 is more than 100000 nM. In addition, the inhibition result in assay [3] was “inactive”. In the assay on RPMI-8226, the outcome was inactive.
In the case of `CC(C)=CCC/C(C)=C/Cn1cc(CC(O)(P(=O)(O)O)P(=O)(O)O)nn1`, the LED in assay [2] worked out at 0.1 µM. Moreover, the inhibition entry in assay [4] is “inactive”. For the same compound, the outcome with RPMI-8226 was Active.
Turning to `CC(C)=CCC/C(C)=C/Cn1cc(CC(F)(P(=O)(O)O)P(=O)(O)O)nn1`, the 50% inhibitory concentration (IC50) in assay [1] stood at 3000 nM. In assay [2], the LED came out at 0.25 µM. Besides, in assay [5], the inhibition entry is “Active”. Further, the inhibition entry in assay [6] is “inactive”. Also, the result in the assay on RPMI-8226 was Active.
As to `CC(C)=CCC/C(C)=C/Cn1cc(C=C(P(=O)(O)O)P(=O)(O)O)nn1`, in assay [1], the half-maximal inhibitory concentration (IC50) amounted to 2700 nM. Further, the LED in assay [2] was 0.25 µM. Also, in assay [6], the inhibition result is “inactive”. The outcome in the assay with RPMI-8226 was Active.
The like results for `CC(C)=CCC/C(C)=C/Cn1cc(C2CC2(P(=O)(O)O)P(=O)(O)O)nn1` (stereo not given) were, in that order, 1600 nM, 0.5 µM, “inactive” and “Active”.
For the compound `CC(C)=CCC/C(C)=C/Cn1cc(CC(P(=O)(O)O)P(=O)(O)O)nn1`, the LED in assay [2] amounted to 0.5 µM.
For `CC(C)=CCC/C(C)=C/Cn1cc(CC(CN)(P(=O)(O)O)P(=O)(O)O)nn1`, the IC50 in assay [1] stood at 2000 nM. In addition, the LED in assay [2] was found to be 0.5 µM. In addition, the result with RPMI-8226 was Active.
